# Results from different studies.
# Each line is one published result; the experiments were not run side by side.
# Target: Serine/threonine-protein kinase tousled-like 2 (TLK2, Homo sapiens, UniProt Q86UE8)
Compound,assay,setting,endpoint,value
COc1cccc2c(NCc3ccccc3)nc(-n3c(N)nc4ccccc43)nc12,"target engagement in cells, inhibitor, chemoproteomics",20 mM,inhibition,-7.5%
C[C@H](c1ccc(F)cc1)N(Cc1cccc(C(=O)O)c1)C(=O)c1cnc2ccccc2c1,"cell-free assay, competition with immobilised ligand",1 µM,remaining binding,97%
O=C1NC(=O)c2cc(Nc3ccc(F)cc3)c(Nc3ccc(F)cc3)cc21,cell-free assay,0.5 µM,remaining signal,93.5%
O=C(Nc1cnc(Oc2ccc(F)cc2)nc1)N1CCc2ncccc2[C@@H]1c1ccc(F)cc1,"cell-free assay, competition with immobilised ligand",1 µM,remaining binding,89%
COc1cc2c(N3CCN(C(=O)Nc4ccc(OC(C)C)cc4)CC3)ncnc2cc1OCCCN1CCCCC1,cell-free assay,0.5 µM,remaining signal,96.2%
CCCOc1ccc(OC)c(F)c1C(=O)c1ccc(C(=O)N[C@@H]2CNC[C@H]2NC(=O)c2ccc3[nH]ncc3c2)cc1,"enzyme activity, inhibitor",10 µM,remaining activity,90%
Cc1ccc(C(=O)NCc2ccsc2)cc1C#Cc1cn(C(C)C)c2ncnc(N)c12,"enzyme activity, inhibitor",1 µM,activity vs control,97%
CCCCNc1ncc2c(-c3ccc(F)cc3)nn(C[C@H]3CC[C@H](N)CC3)c2n1,"target engagement in cells, inhibitor, chemoproteomics",20 mM,inhibition,-20.7%
Cc1ccc(C(=O)Nc2ccc(CN3CCN(C)CC3)c(C(F)(F)F)c2)cc1C#Cc1cnc2cccnn12,"enzyme activity, inhibitor",23.5 nM,remaining activity,100%
CC(C)(C)c1nc(-c2cccc(NS(=O)(=O)c3c(F)cccc3F)c2F)c(-c2ccnc(N)n2)s1,"enzyme activity, inhibitor, radiometric",1 µM,remaining activity,96%
O=C1NC(c2ccccn2)Sc2ccccc21 (centres unmarked),"cell-free assay, competition with immobilised ligand",1 µM,remaining binding,96%
Nc1ncnc2occ(-c3ccc(NC(=O)Nc4cc(C(F)(F)F)ccc4F)cc3)c12,"cell-free assay, inhibitor",20 µM,remaining signal,89%
O=C(NC[C@@H]1[C@H]2CN(C(=O)OCc3cc(C(F)(F)F)cc(C(F)(F)F)c3)C[C@@H]12)c1ccc2[nH]nnc2c1,"cell-free assay, competition with immobilised ligand",1 µM,remaining binding,90%
CN1CC(Oc2cnc(C#N)cc2-c2ccn3nc(NC(=O)C4CC4)cc3c2)C1,"enzyme activity, inhibitor",1 µM,inhibition,1%
CNC(=O)c1cc(Oc2ccc(NC(=O)Nc3ccc(Cl)c(C(F)(F)F)c3)cc2)ccn1,"enzyme activity, inhibitor",0.3 µM,inhibition,-9%
CCCCN(CCCC)C(=O)CN1C[C@@H](c2cc(OC)c3c(c2)OCO3)[C@H](C(=O)O)[C@H]1CC(C)(C)CCC,"cell-free assay, competition with immobilised ligand",1 µM,remaining binding,100%
Cc1ccc(Nc2nccc(N(C)c3ccc4c(C)n(C)nc4c3)n2)cc1S(N)(=O)=O,"cell-free assay, inhibitor",0.5 µM,remaining signal,85.6%
O=C(Nc1cnn(-c2csc(C(=O)NC3COC3)c2)c1)Nc1c(F)cccc1Cl,"enzyme activity, inhibitor",5 µM,remaining activity,109%
O=C(Nc1cccnn1)N1CC(C/C=C/c2cncc(Oc3ccc(C(F)(F)F)cn3)n2)C1,"cell-free assay, competition with immobilised ligand",1 µM,remaining binding,100%
COc1cc(Cl)c(C(=O)N[C@@H](CN[C@H]2CC[C@@H](N)CC2)Cc2ccc(C#N)cc2)cc1-c1ccc(CN[C@H](C)c2ccc(C)cc2)o1,"enzyme activity, inhibitor",1 µM,remaining activity,94%
